In ChEMBL document CHEMBL4033786, “Discovery of Novel 1-Cyclopentenyl-3-phenylureas as Selective, Brain Penetrant, and Orally Bioavailable CXCR2 Antagonists” (J Med Chem, 2018):
Values after ≈ are worked out from the molar mass of the structure shown. Active and inactive are the calls of the source. The calls are words filed in the database; no cut-off is given here.

Experiments:
[1] = Fraction unbound in Han-Wistar SOA rat model brain at 2 mg/kg administered via oral gavage by UPLC/MS/MS analysis; format: ADME, organism-based
[2] = Ratio of passive permeability in presence of dual P-gp/BCRP inhibitor GF120918 to absence of GF120918 in MDCK2-MDR1 cells transduced with BacMam2-BCRP at 3 uM after 90 mins by Transwell assay; format: ADME, cell-based, Canis lupus familiaris; settings: dog, mdck2-mdr1, 1.5 h
Procedure, shortened: (§1)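 MDCKII-MDR1 cells transduced with BacMam2-BCRP and grown in Transwells. Compound at 3 μM, in duplicate, was incubated 90 min A→B (and B→A) with and without GF120918 (5 μM, dual P-gp/BCRP inhibitor). Passive permeability (Pexact, nm/s) was calculated by an equation from earlier work. The permeability ratio is A→B permeability with GF120918 over A→B permeability without it.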

[3] = system: Blood; test: Dose normalized AUC (0 to 7 hrs) in Han-Wistar SOA rat model blood at 2 mg/kg administered via oral gavage by UPLC/MS/MS analysis; format: ADME, organism-based; settings: in vivo
Procedure, shortened: (§2)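 Male Han-Wistar rats were given 2 mg/kg by oral gavage as a suspension in DMSO:1% methylcellulose (1:99). Blood (cardiac puncture, EDTA-K2, under isoflurane) and brains were collected at 0.25–7 h. Brain was homogenised in 3-fold PBS, samples were protein-precipitated and quantified by UPLC/MS/MS.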

[4] = molecular target: T1, C-X-C chemokine receptor type 2 (Homo sapiens, UniProt P25025); test: Antagonist activity at TEV protease cleavage site linked GAL4-VP16-fused recombinant human CXCR2 expressed in cells assessed as inhibition of […] human CXCL1-stimulated beta-arrestin recruitment by CCF4-AM-fluorescence based FRET assay; format: cell-based; settings: read-out: pIC50 (converted)
T1 sequence (P25025 whole entry): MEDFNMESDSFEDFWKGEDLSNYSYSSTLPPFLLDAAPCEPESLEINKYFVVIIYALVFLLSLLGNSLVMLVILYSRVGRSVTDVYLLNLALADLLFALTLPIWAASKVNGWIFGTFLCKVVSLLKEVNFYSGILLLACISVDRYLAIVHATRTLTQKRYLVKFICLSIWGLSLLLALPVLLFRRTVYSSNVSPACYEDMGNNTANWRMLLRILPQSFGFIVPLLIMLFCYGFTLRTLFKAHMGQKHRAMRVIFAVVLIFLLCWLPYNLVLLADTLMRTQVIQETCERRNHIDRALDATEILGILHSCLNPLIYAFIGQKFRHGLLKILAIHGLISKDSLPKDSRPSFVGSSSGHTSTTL
Procedure, shortened: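 Stable cell line expressing recombinant human CXCR2 linked to a TEV site and Gal4-VP16. Cells were starved 24 h at 37 °C, 5% CO2, then resuspended at ~200,000 cells/mL. They were given compound in DMSO (concentration-response), stimulated with 80 nM hCXCL1 and incubated overnight at 37 °C. CCF4-AM substrate was then added for 2 h at RT in the dark.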

[5] = Passive permeability in MDCK2-MDR1 cells transduced with BacMam2-BCRP at 3 uM after 90 mins by Transwell assay; format: ADME, cell-based, Canis lupus familiaris, MDCK-MDR1; settings: dog; read-out: permeability; procedure, shortened: as §1
[6] = Ratio of brain dose normalized AUC (0 to 7 hrs) to […] dose normalized AUC (0 to 7 hrs), Kp of the compound in Han-Wistar SOA rat model at 2 mg/kg administered via oral gavage by UPLC/MS/MS analysis; format: ADME, organism-based
Procedure, shortened: (§3)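 Male Han-Wistar rats given a single 2 mg/kg oral gavage as a suspension in DMSO:1% methylcellulose (1:99). Blood was taken by cardiac puncture under isoflurane at 0.25–7 h, diluted 1:3 with water, and brains were homogenized in 3-fold PBS. Samples were extracted by acetonitrile protein precipitation and quantified by UPLC/MS/MS. Kp = brain DNAUC0-7h/blood DNAUC0-7h; Kp,uu = Kp×Fu,br/Fu,bl.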

[7] = Fraction unbound in Han-Wistar SOA rat model blood at 2 mg/kg administered via oral gavage by UPLC/MS/MS analysis; format: ADME, organism-based
[8] = system: Brain; test: Dose normalized AUC (0 to 7 hrs) in Han-Wistar SOA rat model brain at 2 mg/kg administered via oral gavage by UPLC/MS/MS analysis; format: ADME, organism-based; settings: in vivo; procedure, shortened: as §2
[9] = Unbound brain-to-blood concentration ratio in Han-Wistar SOA rat model at 2 mg/kg administered via oral gavage by UPLC/MS/MS analysis; format: ADME, organism-based; settings: read-out: K(p,uu,brain); procedure, shortened: as §3
[10] = Solubility of compound in fasted state simulated intestinal fluid measured after 4 hrs; format: physicochemical
Procedure, shortened: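 Solubility in FaSSIF, read after 4 h incubation.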

[11] = molecular target: T1, C-X-C chemokine receptor type 2; test: Antagonist activity at CXCR2 in human whole blood assessed as inhibition of GROalpha-stimulated CD11b upregulation preincubated for 15 mins followed by GROalpha stimulation measured after 15 mins by FITC-staining based FACS analysis
[12] = Efflux ratio of passive permeability in MDCK2-MDR1 cells transduced with BacMam2-BCRP at 3 uM after 90 mins by Transwell assay; format: ADME, cell-based, Canis lupus familiaris, MDCK-MDR1; settings: dog
Procedure, shortened: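 MDCKII-MDR1 cells transduced with BacMam2-BCRP in Transwells. Compound at 3 μM was measured in duplicate, A→B and B→A, after 90 min, with and without 5 μM GF120918. ER = B→A/A→B permeability without inhibitor. System qualified with amprenavir and dantrolene ERs.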

[13] = Volume of distribution at steady state in Wistar rat at 1.01 mg/kg, iv measured up to 4 hrs post dose; format: ADME, organism-based; settings: in vivo, read-out: Vdss
[14] = Elimination half life in Wistar rat at 1.01 mg/kg, iv measured up to 4 hrs post dose; format: ADME, organism-based; settings: in vivo, read-out: beta t1/2 (converted)
[15] = Oral bioavailability in Wistar rat at 2.38 mg/kg measured up to 4 hrs after dose; format: ADME, organism-based; settings: in vivo
[16] = Cmax in Wistar rat at 2.38 mg/kg, po measured up to 4 hrs post dose; format: ADME, organism-based; parameters: dose 2.38 mg/kg, route oral; settings: in vivo
[17] = system: Rattus norvegicus; test: Dose normalized AUC (0 to infinity) in Wistar rat at 2.38 mg/kg, po measured up to 4 hrs post dose; format: ADME, organism-based; settings: in vivo
[18] = system: Rattus norvegicus; test: Dose normalized AUC (0 to infinity) in Wistar rat at 1.01 mg/kg, iv measured up to 4 hrs post dose; format: ADME, organism-based; settings: in vivo
[19] = Tmax in Wistar rat at 2.38 mg/kg, po measured up to 4 hrs post dose; format: ADME, organism-based; settings: in vivo
[20] = Clearance in Wistar rat blood at 1.01 mg/kg, iv measured up to 4 hrs post dose; format: ADME, organism-based
[21] = molecular target: C-X-C chemokine receptor type 2 (Mus musculus) (UniProt P35343); test: Antagonist activity at CXCR2 in C57 mouse whole blood assessed as inhibition of GROalpha-stimulated CD11b upregulation at 10 uM preincubated for 2 hr followed by GROalpha stimulation measured after 10 mins by FITC-staining based FACS analysis
[22] = molecular target: C-X-C chemokine receptor type 2 (Mus musculus, UniProt P35343); test: Antagonist activity at CXCR2 in C57 mouse whole blood assessed as inhibition of GROalpha-stimulated CD11b upregulation preincubated for 2 hr followed by GROalpha stimulation measured after 10 mins by FITC-staining based FACS analysis
Sequence of C-X-C chemokine receptor type 2 (Mus musculus, UniProt P35343) (P35343 whole entry): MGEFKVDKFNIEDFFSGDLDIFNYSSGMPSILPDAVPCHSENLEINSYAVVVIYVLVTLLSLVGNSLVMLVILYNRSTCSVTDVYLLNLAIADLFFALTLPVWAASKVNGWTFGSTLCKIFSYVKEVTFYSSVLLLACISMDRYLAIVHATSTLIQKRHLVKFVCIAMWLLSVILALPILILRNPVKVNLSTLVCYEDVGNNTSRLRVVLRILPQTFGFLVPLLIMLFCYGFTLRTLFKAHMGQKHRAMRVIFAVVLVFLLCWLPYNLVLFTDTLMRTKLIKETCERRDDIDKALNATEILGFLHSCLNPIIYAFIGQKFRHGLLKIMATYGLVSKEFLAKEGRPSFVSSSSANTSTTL

Sequence of C-X-C chemokine receptor type 2 (Mus musculus) (P35343 whole entry): as above

fraction unbound [1]	Ratio [2]	AUC/dose [3] [ng·h/mL/mg/kg]	IC50 [4] [nM]	Papp at 1.5 h, 3 µM [5] [×10⁻⁶ cm/s]	Kp [6]	fraction unbound [7]	AUC/dose [8] [ng·h/g/mg/kg]	Kp uu [9]	solubility at 4 h [10] [µg/mL]	IC50 [11] [nM]	SMILES	also measured
0.021	1.6	535	0.501	33.9	0.2	0.007	107	0.59	3.4 (≈ 7.71 µM)		CC1=CCC[C@H]1NC(=O)Nc1ccc(Cl)c(S(=O)(=O)C(C)(C)C(F)(F)F)c1O	
0.033		63.8	1.58	33.1	0.21	0.016	13.4	0.42	25.2 (≈ 56.9 µM)	316	CC1=CCC[C@H]1NC(=O)Nc1ccc(Cl)c(S(=O)(=O)C(C)(C)[C@H]2CCOC2)c1O	efflux ratio at 1.5 h, 3 µM [12]: 2.2
	1.5		1	36.4					1.2 (≈ 3.1 µM)	316	CC1=CCC[C@H]1NC(=O)Nc1ccc(Cl)c(S(=O)(=O)C(C)(C)C)c1O	
	4.3		0.158	3					408 (≈ 916 µM)	1000	CC1=CCC[C@H]1NC(=O)Nc1ccc(C#N)c(S(=O)(=O)C(C)(C)CC(F)(F)F)c1O	
0.137	3.4	2580		20.3	0.06	0.05	161		387 (≈ 905 µM)	126	CC1=CCC[C@H]1NC(=O)Nc1ccc(Cl)c(S(=O)(=O)[C@H]2C[C@H](N(C)C)C2)c1O	
0.034		614	0.631	65.4	0.16	0.011	97	0.48	3 (≈ 7.41 µM)	100	CC1=CCC[C@H]1NC(=O)Nc1ccc(Cl)c(S(=O)(=O)C(C)(C)CF)c1O	Vd [13]: 2.2 L/kg; half-life [14]: 2.5 h; bioavailability [15]: 88%; Cmax [16]: 292 ng/mL; AUC/dose [17]: 961 ng·h/mL/mg/kg; AUC/dose [18]: 1071 ng·h/mL/mg/kg; Tmax [19]: 2.5 h; efflux ratio at 1.5 h, 3 µM [12]: 0.87; clearance [20]: 15.7 mL/min/kg
0.051	2.4	4331		34.8	0.06	0.0065	243		50.8 (≈ 129 µM)	631	CC1=CCC[C@H]1NC(=O)Nc1ccc(Cl)c(S(=O)(=O)C(C)(F)F)c1O	
											CC[C@@H](Nc1c(Nc2cccc(C(=O)N(C)C)c2O)c(=O)c1=O)c1ccc(C)o1 [NAVARIXIN ANHYDROUS]	inhibition [21]: Active; IC50 [22]: 8.1 nM
0.116	4	2575		9	0.03	0.034	73		686 (≈ 1820 µM)	158	CC1=CCC[C@H]1NC(=O)Nc1ccc(C#N)c(S(=O)(=O)C(C)(C)C)c1O	
	4.5		1.26	12.7					24.6 (≈ 55.5 µM)		CC1=CCC[C@H]1NC(=O)Nc1ccc(Cl)c(S(=O)(=O)C(C)(C)[C@@H]2CCOC2)c1O	
0.106	2.4	788		25.2	0.08	0.036	60.5	0.23	20.5 (≈ 49.4 µM)	158	CC1=CCC[C@H]1NC(=O)Nc1ccc(Cl)c(S(=O)(=O)[C@]2(C)CCOC2)c1O	
0.114	2.8	11721		20.5	0.03	0.0065	296		758 (≈ 1670 µM)	100	CC1=CCC[C@H]1NC(=O)Nc1ccc(Cl)c(S(=O)(=O)[C@H]2C[C@H](N3CCCC3)C2)c1O	
